GPR7 antagonist – blocks human GPR7 receptor signaling; P48145; GPR7-expressing cells, fluorescence antagonist assay; inhibition, % at 4.4 µM; 1.1% of 290,000 active; in the data active = inhibition above about 16%, passing the limit was not always enough;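 also: cells stimulated with the agonist NPW; 0% = agonist with vehicle and 100% = vehicle without agonist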
Target sequence (P48145 whole entry, looked up): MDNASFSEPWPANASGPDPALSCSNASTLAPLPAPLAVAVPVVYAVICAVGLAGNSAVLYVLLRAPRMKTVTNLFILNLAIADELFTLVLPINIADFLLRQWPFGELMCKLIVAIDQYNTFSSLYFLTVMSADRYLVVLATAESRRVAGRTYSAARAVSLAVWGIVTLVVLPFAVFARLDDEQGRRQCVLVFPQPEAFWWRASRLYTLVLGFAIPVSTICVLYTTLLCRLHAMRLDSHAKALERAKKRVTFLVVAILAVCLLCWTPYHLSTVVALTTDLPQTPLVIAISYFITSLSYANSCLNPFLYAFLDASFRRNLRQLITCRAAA
OX1R antag-1 – blocks the human orexin 1 receptor. O43613. CHO/OX1R cells, Fluo-8 calcium fluorescence, orexin A. inhibition, % at 5 µM. 0.43% of 330,000 active. AID 434989;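 active = inhibition above its plate's threshold, mean inhibition of all tested compounds on the plate plus 3 SD, cut at about 37% in these data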;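 also: 0% = orexin A challenge wells and 100% = SB-334867-A antagonist wells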
OX1R antag-2 – OX1R (human) antagonism; O43613; OX1R-expressing cells, FRET antagonist read-out; inhibition, % at 6.6 µM; 1.8% of 330,000 active; AID 485270; in the data active = inhibition mostly above about 38%, no sharp cut-off; inactive = mostly below about 40%;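 also: 0% = agonist challenge alone and 100% = reference antagonist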
TAAR1 ag – agonists of human TAAR1 | Q96RJ0 | CHO RD-HGA16 TAAR1, Fluo-8 calcium fluorescence; vehicle wells 0%, saturating PEA agonist 100% | activation, % at 3 µM | 0.99% of 360,000 active;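 active = activation above the mean activation of all test compounds in the run plus 3 SD, cut at about 38% in these data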
Target sequence (Q96RJ0 whole entry, looked up): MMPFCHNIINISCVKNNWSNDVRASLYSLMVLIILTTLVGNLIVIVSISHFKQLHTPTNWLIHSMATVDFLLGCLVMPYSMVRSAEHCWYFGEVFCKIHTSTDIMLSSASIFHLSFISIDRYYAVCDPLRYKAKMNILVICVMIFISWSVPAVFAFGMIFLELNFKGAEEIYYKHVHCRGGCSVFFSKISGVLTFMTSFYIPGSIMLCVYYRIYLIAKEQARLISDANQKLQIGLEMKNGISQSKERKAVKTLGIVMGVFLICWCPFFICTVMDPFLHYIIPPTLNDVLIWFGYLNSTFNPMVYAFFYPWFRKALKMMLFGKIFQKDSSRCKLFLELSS
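Benchmarks: low control DMSO, high control PEA (EC100); System: CHO RD-HGA16 cells carrying human TAAR1 plus Gα16; Detection: Fluo-8 fluorescence, 5 s baseline then 140 s kinetic read; Schedule: 17-24 h plating, Fluo-8 75 min 37 °C, 30 min RT; Read-out basis: % activation from peak over basal fluorescence ratio, DMSO-to-PEA scaled.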
CHO parental Ca – counter-screen for OX1R antagonists: effect in parental CHO cells. parental CHO-K1, ATP-induced calcium, Fluo-8 fluorescence. inhibition, % at 5.6 µM. 0.63% of 330,000 active. AID 463079;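 active = inhibition above that plate's mean sample inhibition plus 3 SD, cut at about 26% in these data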;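 also: 0% = ATP-challenged DMSO wells and 100% = DMSO wells without ATP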
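material = parental CHO cells | also added = ATP as calcium-mobilizing challenge | dosing = single point at 5.6 µM | detection = intracellular calcium via Fluo-8 no-wash fluorescent dye | read-out = % inhibition | benchmarks = low control ATP plus DMSO, high control DMSO only | repeats = one well per compound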
TAAR1 antag – human TAAR1 antagonism. Q96RJ0. CHO RD-HGA16 TAAR1, Fluo-8 calcium fluorescence, antagonist. inhibition, % at 3 µM. 1.5% of 360,000 active. AID 624466;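 active = inhibition above a per-plate cutoff, the mean inhibition of test compounds on that plate plus 3 SD, cut at about 49% in these data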;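 also: 0% = DMSO plus EC80 beta-PEA response and 100% = DMSO alone without agonist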
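System: CHO RD-HGA16 cells bearing hTAAR1. Reagent: EC80 β-phenethylamine stimulus. Schedule: seeding 17-24 h prior, 75-min 37 °C, 30-min RT dye loading. Signal: Fluo-8 intracellular calcium dye fluorescence, real-time kinetic reads. Read-out: % inhibition from peak post-agonist over basal fluorescence ratio. Benchmarks: vehicle wells and EC80 agonist wells. Replicates: n of 1.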
An asterisk follows results filed as active; / = no result given. Only some compounds are listed: those with a hit (about 4.5% of all), similar ones and a draw of the others.

SMILES	GPR7 antagonist	OX1R antag-1	OX1R antag-2	TAAR1 ag	CHO parental Ca	TAAR1 antag
Cc1cc(O)cc(=O)n1-c1ccc(Cl)c(C(F)(F)F)c1	/	/	/	1	/	2
CC(C)C[C@@H](CC#N)N1CCN(Cc2ccccc2)CCC1=O	-4	-36	13	0	-16	15
CCCCCC(=O)NNC(=S)NC(=O)c1cccc([N+](=O)[O-])c1	-3	-7	20	4	-1	-22
O=C(CCC(=O)c1ccc(F)cc1)OCc1nnc(-c2ccc([N+](=O)[O-])cc2)o1	/	-2	41*	0	-9	-3
COc1ccc(S(=O)(=O)N(C)C[C@H]2Oc3c(NC(=O)c4ccncc4)cccc3C(=O)N([C@H](C)CO)C[C@@H]2C)cc1	/	-14	2	2	-1	-8
Cc1nc(SCCc2nc3ccccc3[nH]2)c2oc3ccccc3c2n1	/	31	59*	2	-15	-1
CN(C)C(CNc1ccc(S(C)(=O)=O)cc1[N+](=O)[O-])Cc1ccccc1 (stereo not drawn)	-3	-20	43*	7	-21	-1
CCCS(=O)(=O)N1CCCC(C(=O)N2CCCCC2)C1 (stereo not drawn)	-6	-19	-3	1	-11	-9
COc1ccc2c(c1OC)C(=O)N1c3ccccc3C(=O)N(c3ccccc3F)C21 (stereo not drawn)	-3	-18	48	18	-28	66*
Cc1cc(N)n2ncc(-c3ccccc3)c2n1	-6	1	56	9	-8	5
Nc1nc2cc3c(cc2cc1C(=O)NCc1cccnc1)OCO3	/	/	/	2	/	13
CCOC(=O)C1CCCN(C(=O)c2[nH]c(C(F)(F)F)nc2-c2ccccc2)C1 (stereo not drawn)	/	/	/	8	/	-13
Cc1ccnc(Nc2nc(-c3c(C)nc4sccn34)cs2)c1	-19	-13	55*	11	-24	-8
COc1cc(/C=C/C(=O)OCC(=O)c2ccc(OC(F)F)cc2)ccc1O	/	27	24	30	9	61*
CC1CCCN(CCOc2ccc(Br)cc2)C1 (stereo not drawn)	-6	0	-7	14	-10	-15
Oc1c(Br)cc(/C=N/NC(=S)NCc2ccco2)cc1Br	1	-2	37*	4	-5	-21
Cc1ccc(C(C)C)c(OCC(O)CN2CCc3ccccc3C2)c1 (stereo not drawn)	-12	-14	20	20	30*	-5
CC(C)c1ccc(C(C)NC(=S)NC2CCCCC2)cc1 (stereo not drawn)	-16	/	/	12	/	17
O=C(N/N=C/c1ccc(OCc2ccccc2)cc1)c1cccs1	17	8	60*	30	-19	8
COc1ccc(S(=O)(=O)N(CC(=O)N/N=C/c2cccs2)c2cc(C)cc(C)c2)cc1OC	-5	35	50*	13	-26	47
Cc1cc(N/N=C/c2ccc(Cl)cc2)nc(NCc2ccccc2)n1	3	-44	13	40*	-24	34
CCCOc1ccc(CSc2nc3ccccc3[nH]2)cc1	4	18	27	8	48*	25
CC(=O)n1cc(N(C(=O)CCl)c2ccc([N+](=O)[O-])cc2)c2ccccc21	21*	6	20	16	-15	16
CCn1c(O)c(/C=C2\C=Nc3ccccc32)sc1=Nc1ccc(C)cc1	1	-28	18	9	-9	-1
CCOC(=O)c1c(NC(=O)CSc2nnc(C)s2)sc2c1CCC(C)C2 (stereo not drawn)	0	-24	-2	29	-23	3
SMILES	GPR7 antagonist	OX1R antag-1	OX1R antag-2	TAAR1 ag	CHO parental Ca	TAAR1 antag
CN1CCCCC(NC(=O)c2ccc(F)c(F)c2)C1=O (stereo not drawn)	/	/	/	1	/	-17
O=C(CN1C(=O)c2ccc([N+](=O)[O-])cc2C1=O)NCc1ccc(C(=O)O)cc1	-1	-12	62*	2	0	-4
CCN(C(=O)C1CCN(c2nc(-c3ccc(OC)cc3)no2)CC1)c1ccc(OC)cc1	6	-3	19	-2	36*	-14
CN(CC(=O)Nc1ccc(Cl)c(C(F)(F)F)c1)C(=O)C1CC(=O)N(CCc2ccccc2)C1 (stereo not drawn)	/	/	/	15	/	50*
C=CCNC(=O)c1cccc2c1C(=O)c1ccc(N3CCOCC3)cc1S2(=O)=O	/	-7	64*	11	-6	-3
COc1ccc(C(=O)CCc2ccccc2)c(O)c1	/	-11	42	0	-13	-42
CCOC(=O)C1=CCN(S(=O)(=O)c2ccc(Br)cc2)C1c1ccc(Br)cc1 (stereo not drawn)	/	/	/	0	/	-4
Cc1cccc(C(=O)NC(=S)NNC(=O)c2ccccc2Cl)c1	3	2	-6	148*	-4	107*
COc1ccc(Br)cc1/C=C/C(=O)c1ccc(NC(C)=O)cc1	6	-5	58	13	-6	56*
COC(=O)c1cccc(NC(=O)Nc2ccc(Cl)cc2)c1	-8	24	21	11	46*	23
O=S(=O)(Nc1cccc(-c2cn3c(n2)SCC3)c1)c1cccs1	-6	1	56*	0	-3	-1
COc1ccccc1OCc1cc(C(=O)N(C)CCC2CCCCO2)no1 (stereo not drawn)	-3	-9	3	0	-6	-3
CC1=C(Nc2ccc(C(=O)O)cc2)C(=O)c2ccccc2C1=O	-5	-14	44*	-1	-2	-6
Cc1nnc(N/N=C/c2ccc(-c3ccc(Br)cc3)o2)n1N	-16	-18	40*	2	-7	-5
CN(C)P(=O)(Nc1cccc2ccccc12)Nc1cccc2ccccc12	/	32	59*	9	-8	1
Cc1ccc(CNC(=O)Nc2ccc3c(c2)N(C)C(=O)CS3)cc1	-9	-13	13	9	-9	21
CCCCN(CC)C(=O)C1CCC(CNS(=O)(=O)c2cccc3nsnc23)CC1 (stereo not drawn)	-11	-9	21	4	-3	-7
CN1C(=O)c2ccc(N3CCCC3)cc2C1=O	-4	-15	26	4	-11	-12
CC(c1nc2ccccc2[nH]1)N(C(=O)C1=NNC(=O)CC1)c1ccccc1 (stereo not drawn)	/	/	/	1	/	10
CCN=C1NC(c2ccc(C(F)(F)F)cc2)C(C(=O)OC)=C(C)N1Cc1ccccc1C(F)(F)F (stereo not drawn)	/	/	/	19	/	21
COc1ccc(N(C)C(=O)CCS(=O)(=O)c2cccc3nonc23)c(OC)c1	4	-20	61*	0	1	8

Source: PubChem
